Assay results from publication PMC6873108 (Journal of Medicinal Chemistry, 2019).
“Also recorded” adds a separate entry of the source.

What was measured:
P. aeruginosa PA14 = conditions: vs DMSO control; cited from earlier work
LecBPA14 [1] = biological target: T1, LecBPA14 (Pseudomonas aeruginosa, UniProt A0A0H2ZE85); conditions: read-out: LecBPA14 IC50; previously published; cited from earlier work
T1 sequence (A0A0H2ZE85 2-115): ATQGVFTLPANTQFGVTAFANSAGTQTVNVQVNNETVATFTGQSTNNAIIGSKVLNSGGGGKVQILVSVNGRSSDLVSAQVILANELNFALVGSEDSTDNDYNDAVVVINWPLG

[2] = cited from earlier work
[3] = mice; as reported; cited from earlier work
Plasma stability assay = assay type: in vitro ADME, mouse; conditions: 25 μM, 37 °C, period of 120 min
In short: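 Test compound (DMSO stock) spiked into mouse plasma (pH 7.4) at final 25 μM and incubated at 37 °C. Samples taken at 0, 15, 30, 60, 90 and 120 min, extracted with methanol containing internal standard (5 min shaking), centrifuged, and supernatants analyzed by reversed-phase C18 HPLC (water/acetonitrile + 0.1% formic acid gradient). Controls were procaine, propoxycaine and procainamide at 250 μM.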

LecBPAO1 = LecBPAO1 (Pseudomonas aeruginosa, UniProt Q9HYN5); assay: Isothermal titration calorimetry; assay type: binding; conditions: ITC, 25 °C, mean
[4] = test system: mCherry-expressing P. aeruginosa; assay: Bacterial growth by total fluorescence intensity; assay type: cell-based, Pseudomonas aeruginosa; conditions: 100 μM, 23 h, vs DMSO control
LecBPA14 [5] = biological target: T1, LecBPA14; conditions: ITC, 25 °C, mean
Hep G2 cells = assay: MTT assay; assay type: cell-based, human; conditions: up to 100 μM, 24 h
In short: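 Hep G2 cells grown in DMEM + 10% heat-inactivated FCS (37 °C, 5% CO2) to 75% confluency, then exposed 24 h to compound (0.01–100 μM; DMSO stock diluted in PBS, final 0.1% DMSO). Controls: vehicle, medium, and cells lysed with 0.5% Triton X-100. After two washes, MTT (final 1 mg/mL) for 3 h, then 0.04 M HCl/2-propanol for 15 min at room temperature. A560 read against 670 nm reference; normalized as (A–B)/(C–B) to Triton and vehicle controls.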

Plasma protein binding = assay type: in vitro ADME, mouse; conditions: murine plasma, 100 μM, 37 °C, 2 h

LecBPAO1, sequence (Q9HYN5 2-115 limits assumed): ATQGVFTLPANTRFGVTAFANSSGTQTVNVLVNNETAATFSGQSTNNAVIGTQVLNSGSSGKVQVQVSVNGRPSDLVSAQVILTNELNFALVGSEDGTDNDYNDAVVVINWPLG

For `CO[C@H]1O[C@H](CO)[C@@H](O)[C@H](O)[C@@H]1O` [Compound 1, methyl α-D-mannoside], which “effect on biofilm formation” value (P. aeruginosa PA14) is on record?
The value was “nonsignificant effect”.

For `COc1ccc(/C=C/C(=O)NC[C@H]2O[C@@H](C)[C@@H](O)[C@@H](O)[C@@H]2O)cc1OC` [Compound 5], which IC50 (LecBPA14 [1]) is on record?
Its IC50 is 2800 nM.

For `Cc1cc(C)c(S(=O)(=O)NC[C@H]2O[C@@H](C)[C@@H](O)[C@@H](O)[C@@H]2O)c(C)c1` [Compound 6], which “metabolic stability against liver microsomes and murine plasma” value [2] is on record?
The value was “good metabolic stability”.

And the “toxicity in a murine pharmacokinetics model” value [3]?
The value was “nontoxic”.

For `C[C@@H]1O[C@H](CNS(=O)(=O)c2cccs2)[C@@H](O)[C@H](O)[C@@H]1O` [Compound 7], which “metabolic stability against liver microsomes and murine plasma” value [2] is on record?
Its value is “good metabolic stability”.

And the “toxicity in a murine pharmacokinetics model” value [3]?
The value was “nontoxic”.

With `Cc1oncc1S(=O)(=O)NC[C@H]1O[C@@H](C)[C@@H](O)[C@@H](O)[C@@H]1O` [Compound 17, N-β-L-Fucopyranosylmethyl 5-Methyl-4-isoxazolesulfonamide] as the molecule, how does the “stability in murine plasma” value (Plasma stability assay) read?
The value was “fully stable”.

Which “-TΔS LecBPAO1” value (LecBPAO1) does the source give for `Cc1cc(S(=O)(=O)NC[C@H]2O[C@@H](C)[C@@H](O)[C@@H](O)[C@@H]2O)c(C)s1` [Compound 22, N-β-L-Fucopyranosylmethyl 2,5-Dimethyl-3-thiophenesulfonamide] here?
Its value is 3.23 kcal/mol.

What about the “ΔH LecBPAO1” value (LecBPAO1) of the same molecule?
The value was -11.3 kcal/mol.

And the “stability in murine plasma” value (Plasma stability assay)?
Its value is “fully stable”.

And the “bacterial growth (total fluorescence intensity)” value [4]?
The value was “comparable densities”.

What about the “-TΔS LecBPA14” value (LecBPA14 [5]) of the same molecule?
The value was 0.789 kcal/mol.

What about the “ΔH LecBPA14” value (LecBPA14 [5]) of the same molecule?
The value was -9.66 kcal/mol.

Which “stability in murine plasma” value (Plasma stability assay) does the source give for `Cc1ccc(S(=O)(=O)NC[C@H]2O[C@@H](C)[C@@H](O)[C@@H](O)[C@@H]2O)s1` [Compound 23, N-β-L-Fucopyranosylmethyl 5-Methyl-2-thiophenesulfonamide] here?
The value was “fully stable”.

With `C[C@@H]1O[C@H](CNS(=O)(=O)c2cc(Cl)c(Cl)s2)[C@@H](O)[C@H](O)[C@@H]1O` [Compound 27, N-β-L-Fucopyranosylmethyl 4,5-Dichloro-2-thiophenesulfonamide] as the molecule, how does the “stability in murine plasma” value (Plasma stability assay) read?
Its value is “fully stable”.

What does the source list for `C[C@@H]1O[C@H](CNS(=O)(=O)c2ccc(C#Cc3ccccc3)s2)[C@@H](O)[C@H](O)[C@@H]1O` [Compound 29, N-β-L-Fucopyranosylmethyl 5-Phenylethynyl-2-thiophenesulfonamide]?
toxicity to Hep G2 cells (in words) (Hep G2 cells): weak toxicity; also recorded: moderate mammalian cytotoxicity; stability in murine plasma (Plasma stability assay): fully stable; plasma protein binding (in words) (Plasma protein binding): highly bound; also recorded: very high plasma protein binding; bacterial growth (total fluorescence intensity) [4]: comparable densities

Which “effect on biofilm formation” value (P. aeruginosa PA14) does the source give for `CO[C@@H]1O[C@@H](C)[C@@H](O)[C@@H](O)[C@@H]1O` [Compound 42, methyl α-L-fucoside] here?
Its value is “nonsignificant effect”.
